# Reference: ChEMBL document CHEMBL4513216, “Probing the Open Global Health Chemical Diversity Library for Multistage-Active Starting Points for Next-Generation Antimalarials” (ACS Infect Dis, 2020)
# Assay: Toxicity liver stage against HepG2, at 10uM
# Format: cell-based
# Design: test concentration 10 uM, cell line HepG2-A16-CD81EGFP
# Conditions: human, HepG2-A16-CD81EGFP cells; read-out: INHIBITION
# Procedure, shortened: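 Uninfected HepG2-A16-CD81EGFP cells, 3 × 10^3 per well, 1536-well, plated on prespotted compound at 10 μM final, parasite-free screening media added to match infected plates; puromycin 10 μM positive, DMSO 0.5% negative; run in parallel with 48 h PbLuc assay at 37 °C, 5% CO2; viability by CellTiter-Glo luminescence, normalized to controls.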
row,SMILES,cytotoxicity at 10 µM [%]
1,CC(C)NC(=O)N1CC[C@@H](N(C)C)[C@@H]1Cc1ccccc1,9.82
2,O=C(NC[C@]12COC[C@H]1CN(Cc1cccnc1)C2)c1ccsc1,2.95
3,CCC(CNC(=O)c1c(C)nn(C)c1OC)Oc1ccccc1 (configuration not stated),-4.89
4,CCN1CCC(CC(=O)NCCc2nc(C)cc(C)n2)CC1,-8.06
5,Cc1ccc(S(=O)(=O)NC2CC2)cc1C,-10.6
6,COc1ccc(CN2CCN(CCn3ccnc3)CC2)cc1F,-8.88
7,COc1cccc(C(=O)N2CCOCC2CN(C)C)c1OC (configuration not stated),-4.03
8,Cc1nc(CN(C)C2CCCN(c3cccnn3)C2)nc2ccccc12 (configuration not stated),-0.164
9,Cc1cc(CN(C)C2CCN(c3cccc(-c4cscn4)c3)CC2)on1,-0.371
10,CCSc1ccc(NC(=O)NC(C)c2ccncc2)cn1 (configuration not stated),-5.14
11,CN1C[C@@H](NC(=O)CC(C)(C)C)C[C@H]1c1nc(-c2cnccn2)no1,3.08
12,CN(Cc1cccc(F)c1)C(=O)CN1CCCC(Cn2cncn2)C1 (configuration not stated),4.64
13,Cc1cc(C(F)(F)F)nn1CC(C)C(=O)Nc1cccnc1 (configuration not stated),11.5
14,O=C1CN(Cc2ccc3ccccc3n2)CCN1C1CCCC1,-3.45
15,CS(=O)(=O)N1CCC(C(=O)N2CCOc3ccccc32)CC1,-0.595
16,CN(C)CCN(Cc1cccnc1)C(=O)c1ccn(-c2ccccc2)n1,2.41
17,CCNC(=O)Cn1ncc(N(C)CCc2ccccc2)cc1=O,5.69
18,Cc1cccc(CN2CCc3[nH]nc(C(=O)N4CCOCC4)c3C2)n1,6.31
19,CCC(C)(CC(=O)OC)NC(=O)c1ccc2[nH]ccc2c1 (configuration not stated),-2.8
20,CCCNC(=O)c1sc(Nc2ccc(Cl)cn2)nc1C,-15.2
21,Cc1cc2occ(CC(=O)N3CCC4(CCCN(C)C4=O)C3)c2cc1Cl (configuration not stated),-4.03

row,SMILES,cytotoxicity at 10 µM [%]
1,CC(C)c1noc(C(C)N2CCN(Cc3noc(C4CC4)n3)CC2)n1 (configuration not stated),3.01
2,CCc1nc(CNc2nc3c(s2)c(C)nn3C)cs1,-72
3,Cc1ccc(S(=O)(=O)N(CC2CCOC2)C2CC2)cc1N(C)C (configuration not stated),-9.77
4,Cc1ccc(CN2CCC3(CC2)C(=O)N(C)c2ccccc23)s1,-5.68
5,Cc1nccn1-c1ncccc1NC(=O)CCOCC(C)C,-2.59
6,Cc1c(NC(=O)NC2CN3CCC2CC3)cccc1C(=O)N1CCCC1 (configuration not stated),10.1
7,CN1CCN(Cc2nnc(C3CCN(S(C)(=O)=O)CC3)n2C)CC1,4.67
8,O=C(c1ccccc1OCC1CC1)N1CCCC1Cn1cccn1 (configuration not stated),-6.77
9,CCNC(=O)N1CCC2(C1)c1ccccc1S(=O)(=O)N2CCC(C)C (configuration not stated),-8.25
10,NC(=O)N1CC[C@@H]2O[C@@H](COCC(=O)N3CCCC3)CC[C@@H]21,-0.356
11,Cc1noc(-c2ccc(N3CCC(C(=O)N4CCCC4)CC3)nc2)n1,6.5
12,COCCOc1ccc(Cl)c(C(=O)N2CCN(CCO)CC2)n1,-4.33
13,Cc1nc(Nc2nnc(C)s2)cc(C2CCCN2S(C)(=O)=O)n1 (configuration not stated),-11.9
14,O=C(N[C@H]1CN2CCC1CC2)c1cc(Cn2cnc3ccccc32)[nH]n1,-4.26
15,COCc1cccc(C(=O)N2CCCC2)c1,-1.7
16,Cc1nnc(N2CC[C@H]3C[C@@H](C(=O)N4CCCC4)O[C@H]3C2)s1,-70.6
17,Cc1cc(NC(=O)CN2CCN(c3nc(C)cs3)C(C)C2)on1 (configuration not stated),-1.81
18,CCO[C@H]1CN(C)C[C@@H]1NC(=O)c1cc(C)nc2c(C)cccc12,3.28
19,O=C(NCC1CCN(Cc2ccsc2)CC1)NC1CC1,6.82
20,CCCC(C#N)NC(=O)Cc1csc(CC)n1 (configuration not stated),-2.08
21,CN(Cc1ccco1)C(=O)CN1CCOC(Cn2cncn2)C1 (configuration not stated),-7.36

row,SMILES,cytotoxicity at 10 µM [%]
1,O=C(NCC(F)F)N1CCC(n2ccc(C(F)(F)F)n2)CC1,-10.2
2,Cc1cc(S(=O)(=O)NCC[S+](C)[O-])c(F)cc1F (configuration not stated),-4.23
3,CCc1nc(C)cc(N2CCCC(C(=O)c3ccc(OC)cc3C)C2)n1 (configuration not stated),9.99
4,CCCS(=O)(=O)N1CCN(CC(F)(F)F)CC1,-3.29
5,COc1c(C)cnc(CN2CCC(N(C)C(C)C(N)=O)CC2)c1C (configuration not stated),-3.38
6,COc1ccnc(N2C[C@@H](NS(=O)(=O)N(C)C)[C@H](C(C)C)C2)n1,-144
7,O=C(NCC1CC1)C1CCC2(CCN(C(=O)c3ccncc3)CC2)O1 (configuration not stated),-0.0368
8,Cc1ccc(CN(C)Cc2cc(C3CC3)[nH]n2)c(O)n1,4.11
9,COc1ccc(CCN(C)CCS(=O)(=O)c2ccc(Cl)cc2)cc1OC,35.4
10,CN1CCCC(c2cccc(-c3cccc(Cl)c3)n2)C1 (configuration not stated),-9.58
11,O=C(CN1CCCC1c1nc(-c2ccccn2)no1)N1CCOCC1 (configuration not stated),6.08
12,CCc1nc(NS(=O)(=O)c2cc(C)ccc2F)no1,-4.71
13,Cc1ccc(-c2nc(CC(=O)NCC3CCOC3)cs2)o1 (configuration not stated),-43
14,O=C1NCc2ccccc2CC12CCCN(Cc1ccsc1)C2 (configuration not stated),11
15,O=C1NCCN1C1CCN(Cc2nc(-c3ccoc3)no2)CC1,-9.06
16,CCN1CCN(C(=O)CCc2c(C)noc2Cl)CC1,-4.37
17,COCCN1C(=O)CC[C@@H]2[C@H]1CCN2S(=O)(=O)c1cccs1,-87.2
18,CCC1CN(C)c2ccccc2CN1C(=O)c1c[nH]c(=O)cc1C (configuration not stated),16.1
19,CCc1noc(C(C)N2CCC(N3CCCCC3)CC2)n1 (configuration not stated),-4.8
20,Cc1occc1C(=O)N1CCOCC2(CCN(C3CCOCC3)C2)C1 (configuration not stated),1.47
21,CCCc1cc(=O)[nH]c2nnc(SCC(=O)NCc3ccc(C)cc3)n12,-15.7

row,SMILES,cytotoxicity at 10 µM [%]
1,Cn1cc(CNC2CCc3c(ccc(=O)n3Cc3cccnc3)C2)cn1 (configuration not stated),-108
2,CC(C(=O)NCc1ccc(N2CCN(C)CC2)nc1)n1cccn1 (configuration not stated),-9.51
3,CC(C)Cc1noc(CN(C)c2ncccn2)n1,5.23
4,CCOc1cc(CNCc2nc(C)cc(=O)[nH]2)c(Cl)cc1OC(C)C,-7.83
5,CCn1cc(Cl)c(C(=O)NCCCO)n1,6.42
6,CN(C1CCN(c2ccccn2)CC1)S(=O)(=O)c1ccccc1F,14
7,CN(C)c1ccc(-c2cc(=O)n3c(n2)CCCCC3)cc1,-13.1
8,CCn1ncc2c1CCCC2NCc1ccccc1N1CCOCC1 (configuration not stated),-7.66
9,Cc1nnc(CN(Cc2ccccc2C(F)(F)F)C2CC2)o1,8.32
10,CC(=O)NC1CCN(c2nc(N(C)C)nc3c2CCN(C(C)=O)C3)CC1,0.541
11,O=C(c1ccnc(-n2cnnc2)c1)N1CCCC2(CCNC2)C1 (configuration not stated),-19.1
12,CC(C)(C)C(=O)Cn1nc(-c2ccccc2F)ccc1=O,-8.46
13,COc1cc(CNCC(C)O)cc(Cl)c1OCc1ccc(C)cc1 (configuration not stated),-5.23
14,CCn1cc(S(=O)(=O)NC(=O)CCc2c[nH]c3ccccc23)cn1,-11.3
15,O=C(c1cccnc1)N1CCCC2(CCN(c3ccsc3)C2=O)C1 (configuration not stated),-1.29
16,CCN(CC)C(=O)Cn1ccc2cc(NC(=O)NC3CC3)ccc21,-9.01
17,COc1ccc2cc(CN(C)C(C)c3nc(C4CC4)no3)ccc2c1 (configuration not stated),3.18
18,Cc1nc(C)n(C2CCCN(C(=O)CCc3cn(C)nc3C)C2)n1 (configuration not stated),-11.5
19,CCCNC(=O)C1CCN(Cc2csc(CC)n2)CC1,-10.4
